# Shown are actives, neighbours in structure and some others; about 3.3% of the full set was active somewhere.
# HTRA1 inhibitor: HTRA1 (human) protease inhibition | recombinant HTRA1, FP-rhodamine activity-based probe, fluorescence polarization | 340,000 tested, 0.5% active | inhibition, % at 5.96 µM | Q92743; in the data active means inhibition above about 36%;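 further: 0% = enzyme with DMSO and 100% = wells lacking enzyme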
# Target sequence (Q92743 whole entry, looked up): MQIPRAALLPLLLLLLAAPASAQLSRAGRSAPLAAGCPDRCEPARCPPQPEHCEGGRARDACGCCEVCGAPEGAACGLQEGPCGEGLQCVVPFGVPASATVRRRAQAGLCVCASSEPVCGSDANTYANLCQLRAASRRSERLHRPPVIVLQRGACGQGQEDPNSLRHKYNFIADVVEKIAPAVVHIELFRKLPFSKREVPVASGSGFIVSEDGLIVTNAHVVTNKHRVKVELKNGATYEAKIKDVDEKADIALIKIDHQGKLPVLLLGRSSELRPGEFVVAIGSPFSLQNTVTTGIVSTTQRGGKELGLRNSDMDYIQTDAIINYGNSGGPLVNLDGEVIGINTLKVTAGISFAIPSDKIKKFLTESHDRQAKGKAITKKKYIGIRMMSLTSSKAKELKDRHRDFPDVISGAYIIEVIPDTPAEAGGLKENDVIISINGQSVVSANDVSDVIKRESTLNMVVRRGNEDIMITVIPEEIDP
# SIAE inh: blocks human sialic acid acetylesterase | Q9HAT2 | SIAE FP-Rh probe binding, fluorescence polarization | inhibition, % at 9.66 µM | 370,000 tested, 0.69% active;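 active means inhibition above a cutoff: mean of compounds within the control limits plus 3 SD of those, cut at about 17% in these data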;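 further: 0% = plate median of compound wells and 100% = probe without SIAE protein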
# mABHD4 FP: inhibits mouse alpha/beta hydrolase domain 4; purified mABHD4, FP-Rh probe fluorescence polarization; inhibition, % at 8.92 µM; 370,000 tested, 0.54% active;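 active means inhibition exceeding the mean over every tested compound plus 3 SD, cut at about 30% in these data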;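 further: 0% = plate median of compound wells and 100% = S159A mutant with DMSO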
#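 Assay system: mABHD4 protein; medium: HEPES pH 7.0, NaCl, Pluronic buffer; dosing: 8.92 µM, single dose; schedule: 45 min + 60 min at 25 °C; signal: FP readout, ex 525 nm / em 598 nm; read-out: normalized percent inhibition of probe labeling; repeats: single replicate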
# PRMT1 inh: blocks human protein arginine methyltransferase 1. AID 652257. recombinant PRMT1, activity-based probe fluorescence polarization. 370,000 tested, 1.3% active. inhibition, % at 2.79 µM;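 active means inhibition above about 21% made by adding two undisclosed values, limit read from the data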
# rCAG binder: molecules binding r(CAG) RNA repeats; r(CAG) RNA repeat, TO-PRO-1 dye displacement fluorescence; inhibition, % at 3 µM; 370,000 tested, 1.3% active;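 active means inhibition above the plate cutoff, the mean of all test compounds on that plate plus 3 SD, cut at about 35% in these data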;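 further: 0% = DMSO alone and 100% = 100 µM mitoxantrone as full dye displacement; higher means more dye released from RNA so lower well fluorescence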
# * = called active by the depositor; . = no result given.
SMILES,HTRA1 inhibitor,SIAE inh,mABHD4 FP,PRMT1 inh,rCAG binder
O=C1C(=Cc2ccc(F)cc2)CCc2ccccc21,.,1.7,-7.2,-0.9,3.3
c1ccc(C2=NNC(=NC3CC3)SC2)cc1,-3.4,3.0,-1.1,64.8*,0.2
O=C(Nc1nnc(-c2ccc(F)cc2)o1)c1ccc(S(=O)(=O)N2CCOCC2)cc1,6.2,.,.,.,.
Cc1ccc(NC(=O)Cc2ccc(OC(F)F)cc2)c(S(=O)(=O)N2CCOCC2)c1,.,-1.2,4.8,3.4,2.6
CN1C(=O)[C@@]2(O[C@H]3C=CC=CN3C3=C2C(=O)CCC3)c2cccc(Br)c21,.,2.0,0.3,11.4,9.5
O=C(Nc1ccc2c(c1)OCO2)NC1(C(F)(F)F)Oc2ccccc2O1,6.8,4.4,13.8,21.9*,0.4
CCOC(=O)[C@]12CCCC=C1N(Cc1cccc3ccccc13)C(=O)[C@H](CC(=O)NCC1CCCCC1)C2,.,-3.2,2.9,-1.3,1.9
Cn1c(NCCN2CCCCC2)cc(=O)n(C)c1=O,-1.5,-6.5,4.0,23.6*,-2.3
C=CCSC1=C(C#N)C(c2ccccc2OCC)CC(=O)N1 (stereo unspecified),-11.6,9.6,-6.7,21.8*,3.2
CCC(C)N(C(=O)CSc1nc(C)nc2ccccc12)C1CCS(=O)(=O)C1 (stereo unspecified),-2.9,-6.4,4.8,3.4,3.0
COc1cccc(C(=O)NN2C(=O)C3C4C=CC(O4)C3C2=O)c1 (stereo unspecified),-0.3,14.8,4.1,22.7*,0.1
C/C(=N\Nc1nc(-c2ccccc2)cs1)c1cccs1,19.2,13.5,2.7,10.8,11.7
COc1ccc(/C=C2\SC(=O)N(CCCC(=O)Nc3ccc(C(=O)O)cc3)C2=O)cc1,-0.4,-1.2,-3.0,1.8,3.8
Cc1ccc(S(=O)(=O)NCC(=O)N2CCN(c3ccccn3)CC2)cc1C,.,-0.1,2.7,-1.1,-0.5
CN1C(=O)c2cc(NS(C)(=O)=O)ccc2OC[C@H]2O[C@@H](CC(=O)NCc3ccc(-c4ccccc4)cc3)CC[C@@H]21,.,5.9,12.1,4.3,8.2
COC(=O)N1Cc2ccnnc2CC1c1ccccc1-c1ccccc1 (stereo unspecified),.,-3.3,-1.2,-3.5,4.4
CCN1CCN(c2nc3c(C)cccn3c(=O)c2/C=C(\C#N)C(=O)NCCOC)CC1,5.4,-1.5,-8.7,22.7*,-7.1
COCCN(Cc1ccc(C)cc1)C(=O)[C@@H](Cc1ccccc1)NC(=O)[C@H]1O[C@@H](n2ccc(=O)[nH]c2=O)[C@H](O)[C@@H]1O,.,-1.8,-5.1,-6.9,-0.8
N#CC(C#SN)=C1CCCCC1,-1.0,1.9,15.3,24.5*,-0.5
Cc1ccccc1N1CCN(C(=S)c2ccc(-c3cccc([N+](=O)[O-])c3)o2)CC1,-14.0,-4.2,1.3,4.0,4.9
O=C(O)c1cc(N/N=C/c2ccc(N3CCOCC3)s2)ccc1Cl,25.8,20.6*,43.5*,32.9*,75.3*
COc1ccc(Cn2ccc3ccc(-c4ccc5ccn(Cc6ccccc6F)c5c4)cc32)cc1,.,-7.8,11.2,7.8,20.2
O=C(CSCc1ccc(Cl)cc1)NCCSCc1ccco1,-1.8,-2.0,-11.7,23.5*,-1.4
CN(C)CCN(C(=O)C1CCN(S(=O)(=O)c2cccs2)CC1)c1nc2ccccc2s1,-3.1,2.2,4.5,-4.8,0.1
O=C(O)C1(Nc2ccc([N+](=O)[O-])cc2[N+](=O)[O-])CCCC1,1.6,-0.4,7.6,23.0*,1.0
SMILES,HTRA1 inhibitor,SIAE inh,mABHD4 FP,PRMT1 inh,rCAG binder
CC(=O)Oc1cccc2c1C(=O)C1CC=CC(OC(C)=O)C1C2=O (stereo unspecified),15.3,-6.0,2.1,56.5*,3.6
O=C(Nc1cccnc1)c1ccc(N2CCOCC2)c([N+](=O)[O-])c1,-0.9,3.8,-5.6,-1.3,0.2
COCc1cccc(-c2csc(C(N)c3ccc(F)c(F)c3)n2)c1 (stereo unspecified),.,4.7,-0.7,-2.0,-0.8
COc1ccccc1Nc1nc(-c2cccs2)cs1,1.9,0.9,7.4,20.4,34.8*
C/C(=C/c1[nH]c(N)[n+](CC2CC2)c1Cc1ccccc1)Cn1[nH]c(=O)n(-c2ccccc2)c1=O,.,7.4,8.0,-4.1,5.9
N#Cc1ccccc1NC(=O)C1SC(=Nc2ccccc2)C(C(=O)Nc2ccc(Cl)cc2)=C1N (stereo unspecified),-51.8,-5.1,-89.8,0.8,37.4*
O=C(CSc1nnc(-c2ccccc2)o1)c1nnc(-c2ccccc2)o1,13.0,-9.9,4.4,24.1*,24.0
O=C(C1=C(O)C(=O)N(CCc2ccccc2)C1c1cccnc1)c1ccco1 (stereo unspecified),0.9,6.2,2.5,3.3,7.0
Cc1ccc(O)c(-c2cc(C(=O)Nc3ccc(S(=O)(=O)N4CC(C)OC(C)C4)cc3)[nH]n2)c1 (stereo unspecified),-37.8,5.5,-34.5,-2.0,23.4
CC1(C)Cc2ccccc2/C(=C/C(=O)N2CCCCCC2)N1,-1.4,-15.7,5.2,22.5*,-8.9
O=C(COC(=O)c1ccc[nH]c1=O)NCCCc1ccccc1,-1.3,0.8,4.2,0.1,1.7
O=C(O)c1cccc(-c2ccc(/C=c3/sc4nc5ccccc5n4c3=O)o2)c1,-4.6,-14.1,15.2,24.2*,28.2
Cc1ccc(N2CCN(C(=S)c3ccc(-c4cccc([N+](=O)[O-])c4)o3)CC2)cc1,1.9,-5.7,-14.1,23.6*,0.8
Cc1oc(-c2ccc(F)cc2)cc1-c1nn2c(-c3ccoc3C)nnc2s1,9.9,2.0,14.1,19.8,36.3*
O=C(NCc1ccc2c(c1)OCO2)c1c(-c2ccccc2)sc2ccccc12,-0.2,4.2,-12.7,2.8,0.6
CC(=O)Nc1ccc(SC[C@H](C)CN2CC[C@H](C(C)(C)C)CCC2=O)cc1,-10.2,3.8,-4.7,23.8*,0.1
O=C(N/N=C/C=C/c1ccco1)c1ccncc1,9.8,14.1,6.6,3.1,8.2
COc1ccc(-c2ccc(C(=S)N3CCN(C(C)=O)CC3)o2)cc1,0.3,1.8,6.0,22.3*,6.9
CCOC(=O)NC1(Nc2cccc(Cl)c2)Oc2ccccc2O1,20.7,12.4,32.4*,19.3,9.0
Cn1cnc([N+](=O)[O-])c1NC(C)(C)C,0.1,-1.1,1.5,4.2,-0.4
COc1ccccc1Nc1nnc(SCC(=O)NC2CCCC2)s1,-10.0,4.7,2.5,-1.4,1.9
CCCCCCCN(C(=O)CCl)c1ccccc1C,-1.0,1.9,-3.5,46.8*,-5.9
Cc1ccc(-c2nc3c(Cl)cc(C(F)(F)F)cn3c2Cc2ccsc2)cc1,.,-5.2,-39.4,0.8,55.1*
O=C1c2cccn2CC2Cc3ccccc3N12 (stereo unspecified),.,-3.7,3.5,0.3,.
